# Square brackets hold non-standard residues; d marks the D form. Peptide text beside a SMILES is read from it. Phe(4-guanidino) = N=C(N)Nc1ccc(C[C@H](N)C(=O)O)cc1; Nle = CCCC[C@H](N)C(=O)O
# Assays:
# [1] = biological target: T1, Proprotein convertase subtilisin/kexin type 6 (Homo sapiens, UniProt P29122); assay: Inhibition of human recombinant PACE4 expressed in drosophila schneider 2 cells using pyroGlu-Arg-Thr-Lys-Arg-AMC as substrate after 1 hr
# T1 sequence (P29122 whole entry): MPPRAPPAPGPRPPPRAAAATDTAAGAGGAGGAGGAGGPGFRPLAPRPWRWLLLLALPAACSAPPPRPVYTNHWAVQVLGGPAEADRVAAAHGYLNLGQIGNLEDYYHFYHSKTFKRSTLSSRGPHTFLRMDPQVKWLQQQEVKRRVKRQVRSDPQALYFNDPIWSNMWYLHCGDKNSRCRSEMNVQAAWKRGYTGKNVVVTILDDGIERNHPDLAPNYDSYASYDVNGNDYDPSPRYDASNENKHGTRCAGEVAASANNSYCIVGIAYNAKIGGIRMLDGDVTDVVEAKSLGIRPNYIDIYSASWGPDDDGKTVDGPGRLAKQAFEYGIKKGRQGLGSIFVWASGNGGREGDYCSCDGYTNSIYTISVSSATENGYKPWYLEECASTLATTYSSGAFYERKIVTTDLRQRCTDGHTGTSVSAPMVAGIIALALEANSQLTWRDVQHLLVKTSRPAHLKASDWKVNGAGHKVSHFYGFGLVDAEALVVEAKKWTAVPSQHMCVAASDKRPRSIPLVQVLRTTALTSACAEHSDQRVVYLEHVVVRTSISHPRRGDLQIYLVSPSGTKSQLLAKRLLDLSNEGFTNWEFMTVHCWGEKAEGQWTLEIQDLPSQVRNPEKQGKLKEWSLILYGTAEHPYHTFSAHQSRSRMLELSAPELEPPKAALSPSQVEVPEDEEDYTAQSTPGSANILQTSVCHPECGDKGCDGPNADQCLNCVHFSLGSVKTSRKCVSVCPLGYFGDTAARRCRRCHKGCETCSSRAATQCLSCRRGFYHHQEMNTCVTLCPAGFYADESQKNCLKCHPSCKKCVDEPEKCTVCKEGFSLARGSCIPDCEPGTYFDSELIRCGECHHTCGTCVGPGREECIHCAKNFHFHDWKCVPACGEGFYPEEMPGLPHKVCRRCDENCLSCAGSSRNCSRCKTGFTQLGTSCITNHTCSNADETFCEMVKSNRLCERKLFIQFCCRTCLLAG
# How it was run: (§1)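 Human enzymes were expressed in Drosophila S2 cells and purified. Fluorogenic pyroGlu-RTKR-AMC was used at fixed concentration with varied inhibitor, 37 °C over 1 h. Buffers: furin, 100 mM Hepes pH 7.5, 1 mM CaCl2, 1 mM β-mercaptoethanol, 1.8 mg/mL BSA; PACE4 and PC7, 20 mM Bis-Tris pH 6.5, 1 mM CaCl2, 1.8 mg/mL BSA; PC2, same buffer at pH 5.7. Ki from IC50 (Cheng–Prusoff), or apparent Ki (Morrison) for tight binders. Triplicate, mean ± SD.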
# Furin = Furin (Homo sapiens, UniProt P09958); assay: Inhibition of human recombinant furin expressed in drosophila schneider 2 cells using pyroGlu-Arg-Thr-Lys-Arg-AMC as substrate after 1 hr; how it was run: as §1
# Sequence of Furin (P09958 whole entry): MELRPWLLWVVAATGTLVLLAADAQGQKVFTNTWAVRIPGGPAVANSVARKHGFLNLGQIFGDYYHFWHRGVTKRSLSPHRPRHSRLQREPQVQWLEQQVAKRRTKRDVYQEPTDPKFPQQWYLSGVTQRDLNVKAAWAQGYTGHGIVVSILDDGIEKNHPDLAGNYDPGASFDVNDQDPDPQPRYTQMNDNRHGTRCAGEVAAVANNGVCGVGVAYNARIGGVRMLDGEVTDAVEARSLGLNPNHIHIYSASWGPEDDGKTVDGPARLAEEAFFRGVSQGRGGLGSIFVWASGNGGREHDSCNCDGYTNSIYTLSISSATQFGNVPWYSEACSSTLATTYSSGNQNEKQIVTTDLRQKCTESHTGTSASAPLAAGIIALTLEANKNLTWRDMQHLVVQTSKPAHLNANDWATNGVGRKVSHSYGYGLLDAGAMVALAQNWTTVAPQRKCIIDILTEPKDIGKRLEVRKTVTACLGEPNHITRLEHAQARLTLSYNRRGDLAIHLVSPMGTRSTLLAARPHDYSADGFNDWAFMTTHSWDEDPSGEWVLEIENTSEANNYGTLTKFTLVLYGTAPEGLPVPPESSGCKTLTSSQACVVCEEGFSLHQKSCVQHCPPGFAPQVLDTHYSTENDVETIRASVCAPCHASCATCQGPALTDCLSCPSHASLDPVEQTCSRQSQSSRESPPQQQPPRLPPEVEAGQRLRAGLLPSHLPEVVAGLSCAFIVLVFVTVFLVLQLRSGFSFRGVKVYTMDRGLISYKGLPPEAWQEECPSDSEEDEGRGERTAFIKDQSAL
# [2] = Acute toxicity in human DU145 cells assessed as cell death/lysis at 100 uM after 4 hrs by LDH assay; format: cell-based, DU-145; conditions: read-out: INH
# How it was run: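 DU145 cells (RPMI 1640, 5% FBS, 37 °C, 5% CO2) plated; 24 h later peptides added at 100 μM. After 4 h, release of lactate dehydrogenase into the medium was quantified enzymatically with a commercial LDH cytotoxicity kit as the measure of acute membrane damage/lysis.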
# DU-145 = assay: Cytotoxicity against human DU145 cells after 72 hrs by MTT assay; format: functional, cell-based; conditions: DU-145, 72 h
# How it was run: (§2)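 Prostate cancer cells were kept in RPMI 1640 at 37 °C, 5% CO2, with 5% FBS for DU145 and 10% FBS for LNCaP and PC3. After 24 h, medium was changed and peptides added at various concentrations, up to 350 μM. Viability was read by MTT after 72 h treatment. IC50 from dose–response curves, triplicate, mean ± SEM.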
# PC-3 = assay: Cytotoxicity against human PC3 cells up to 350 uM after 72 hrs by MTT assay; format: functional; how it was run: as §2
# LNCaP = assay: Cytotoxicity against human LNCAP cells after 72 hrs by MTT assay; format: functional, cell-based; how it was run: as §2
SMILES,Ki [1] [nM],Ki (Furin) [nM],"cytotoxicity at 4 h, 100 µM [2] [%]",IC50 (DU-145) [nM],inhibition (INH) (PC-3) [%],IC50 (LNCaP) [nM]
CCCC[C@H](NC(C)=O)C(=O)N[C@@H](CCCC)C(=O)N[C@@H](CCCC)C(=O)N[C@@H](CCCC)C(=O)N[C@@H](CCCNC(=N)N)C(=O)N[C@H](C(=O)N[C@@H](CCCCN)C(=O)N[C@@H](CCCNC(=N)N)C(N)=O)C(C)C,500,2550,–,–,–,–
CCCC[C@H](NC(C)=O)C(=O)N[C@@H](CCCC)C(=O)N[C@@H](CC(C)C)C(=O)N[C@@H](CCCC)C(=O)N[C@@H](CCCN=C(N)N)C(=O)N[C@H](C(=O)N[C@@H](CCCCN)C(=O)N[C@@H](CCCN=C(N)N)C(N)=O)C(C)C,60,1070,–,–,–,–
CC(=O)N[C@@H](CC(C)C)C(=O)N[C@H](CC(C)C)C(=O)N[C@@H](CC(C)C)C(=O)N[C@@H](CC(C)C)C(=O)N[C@@H](CCCN=C(N)N)C(=O)N[C@H](C(=O)N[C@@H](CCCCN)C(=O)N[C@@H](CCCN=C(N)N)C(N)=O)C(C)C,700,2800,–,–,–,–
CC(=O)N[C@@H](CC(C)C)C(=O)N[C@@H](CC(C)C)C(=O)N[C@H](CC(C)C)C(=O)N[C@@H](CC(C)C)C(=O)N[C@@H](CCCNC(=N)N)C(=O)N[C@H](C(=O)N[C@@H](CCCCN)C(=O)N[C@@H](CCCNC(=N)N)C(N)=O)C(C)C,6260,980,< 5,190000,<50,130000
CC(=O)N[C@@H](CC(C)C)C(=O)N[C@@H](CC(C)C)C(=O)N[C@@H](CC(C)C)C(=O)N[C@H](CC(C)C)C(=O)N[C@@H](CCCNC(=N)N)C(=O)N[C@H](C(=O)N[C@@H](CCCCN)C(=O)N[C@@H](CCCNC(=N)N)C(N)=O)C(C)C,14000,9550,–,–,–,–
CCCC[C@H](NC(=O)[C@H](CC(C)C)NC(=O)[C@H](CC(C)C)NC(=O)[C@H](CC(C)C)NC(C)=O)C(=O)N[C@@H](CCCNC(=N)N)C(=O)N[C@H](C(=O)N[C@@H](CCCCN)C(=O)N[C@@H](CCCNC(=N)N)C(N)=O)C(C)C (Ac-LLL[Nle]RVKR-NH2),–,–,–,110000,<50,220000
CCCC[C@H](NC(=O)[C@H](CC(C)C)NC(C)=O)C(=O)N[C@@H](CC(C)C)C(=O)N[C@@H](CC(C)C)C(=O)N[C@@H](CCCNC(=N)N)C(=O)N[C@H](C(=O)N[C@@H](CCCCN)C(=O)N[C@@H](CCCNC(=N)N)C(N)=O)C(C)C (Ac-L[Nle]LLRVKR-NH2),39,980,–,–,–,–
CCCC[C@H](NC(=O)[C@H](CC(C)C)NC(C)=O)C(=O)N[C@@H](CCCC)C(=O)N[C@@H](CC(C)C)C(=O)N[C@@H](CCCN=C(N)N)C(=O)N[C@H](C(=O)N[C@@H](CCCCN)C(=O)N[C@@H](CCCN=C(N)N)C(N)=O)C(C)C (Ac-L[Nle][Nle]LRVKR-NH2),170,2300,–,–,–,–

# Further lines, with some results ahead:
Ki [1] [nM],Ki (Furin) [nM],SMILES,"cytotoxicity at 4 h, 100 µM [2] [%]",IC50 (DU-145) [nM],inhibition (INH) (PC-3) [%],IC50 (LNCaP) [nM]
57,950,CCCC[C@H](NC(C)=O)C(=O)N[C@@H](CCCC)C(=O)N[C@@H](CC(C)C)C(=O)N[C@@H](CC(C)C)C(=O)N[C@@H](CCCN=C(N)N)C(=O)N[C@H](C(=O)N[C@@H](CCCCN)C(=O)N[C@@H](CCCN=C(N)N)C(N)=O)C(C)C,–,–,–,–
960,11000,CC(=O)N[C@@H](CC(C)C)C(=O)N[C@@H](CC(C)C)C(=O)N[C@@H](CC(C)C)C(=O)N[C@@H](CC(C)C)C(=O)N[C@@H](CCCNC(=N)N)C(=O)N[C@H](C(=O)N[C@@H](CCCCN)C(=O)N[C@@H](Cc1ccc(NC(=N)N)cc1)C(N)=O)C(C)C (Ac-LLLLRVK[Phe(4-guanidino)]-NH2),–,–,–,–
27,560,CCCC[C@H](NC(=O)[C@H](CC(C)C)NC(=O)[C@H](CC(C)C)NC(=O)[C@H](CC(C)C)NC(C)=O)C(=O)N[C@@H](CCCN=C(N)N)C(=O)N[C@H](C(=O)N[C@@H](CCCCN)C(=O)N[C@@H](CCCN=C(N)N)C(N)=O)C(C)C (Ac-LLL[Nle]RVKR-NH2),< 5,–,–,–
350,2100,CCCC[C@H](NC(=O)[C@H](CC(C)C)NC(=O)[C@H](CC(C)C)NC(C)=O)C(=O)N[C@@H](CCCC)C(=O)N[C@@H](CCCN=C(N)N)C(=O)N[C@H](C(=O)N[C@@H](CCCCN)C(=O)N[C@@H](CCCN=C(N)N)C(N)=O)C(C)C (Ac-LL[Nle][Nle]RVKR-NH2),–,–,–,–

# Source: ChEMBL document CHEMBL3112425, “Design, synthesis, and structure-activity relationship studies of a potent PACE4 inhibitor” (J Med Chem, 2014)
